# According to PMC12279052 (RSC Advances, 2025):
# What was measured:
# [1] = Thermal stability by TG/DTG; format: physicochemical; details: first decomposition process, 10 K min^−1, argon
# Method in brief: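 Simultaneous thermal analysis ran from 30–500 °C at 10 K min−1 on 3–5 mg sample in an Al2O3 crucible, with α-Al2O3 as reference. Argon served as protective gas at 20 mL min−1 and as purge gas at 60 mL min−1.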
# [2] = system: human lung cancer cell line A549; test: Cell toxicity assay, MTT; format: cell-based; details: A549, MTT, 24 h, n = 3
# [3] = system: human hepatocellular carcinoma cell line HepG2; test: Cell toxicity assay, MTT; format: cell-based; details: HepG2, MTT, 24 h, n = 3
# [4] = system: Candida albicans ATCC10231; test: Antimicrobial activity, broth dilution MIC; format: cell-based; details: C. albicans, n = 3
# [5] = Aggregation in water by electrical conductivity; format: physicochemical; details: for cmc: conductivity, water; for ionization degree α: micelle (cmc); for ΔG^0m / ΔH^0m / ΔS^0m / −TΔS^0m: micellization (cmc)
# Method in brief: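 Conductivity of aqueous test compound solutions was measured with a digital conductivity meter and electrode, calibrated against standard KCl, with a thermostat holding ±0.02 K and ±3% relative uncertainty. cmc and cac were taken from the break points, found by fitting the Aguiar equation. α came from the ratio of post- to pre-transition slopes (A2/A1), and micellization thermodynamic functions from the mass action model.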
# [6] = Steady-state fluorescence with pyrene probe; format: physicochemical; details: 298.15 K; for cmc: Fluorescence (pyrene I1/I3), water; for N agg (aggregation number): ST = 2.5 cmc, fluorescence quenching with CPC
# Method in brief: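 Pyrene (1 μM) served as probe at 298.15 K. Excitation was 335 nm, emission 355–650 nm, slits 2.5 nm, 700 V, 240 nm min−1, in a 1 cm quartz cuvette. cmc came from a Boltzmann fit of I1/I3 (373/384 nm). For Nagg, test compound at 2.5 cmc was quenched with cetylpyridinium chloride at 0.2–1.0 × 10−4 mol dm−3, and Nagg was derived from linear ln(I0/I) versus [Q].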
# [7] = Density measurement, apparent molar volume at infinite dilution in water; format: physicochemical; details: aqueous solution
# Method in brief: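 Solution density was measured with a vibrating-tube densitometer calibrated with dry air and double-distilled water, with Peltier temperature control at ±0.01 K and density uncertainty 2.0 × 10−4 g cm−3. Apparent molar volumes were computed versus molality. Infinite-dilution values came from the Redlich–Mayer equation with empirical parameters Sv and Bv.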
# [8] = system: Escherichia coli ATCC25922; test: Antibacterial activity, broth dilution MIC; format: cell-based; details: E. coli, n = 3
# [9] = system: Cutibacterium acnes ATCC6919; test: Antibacterial activity, broth dilution MIC; format: cell-based; details: C. acnes, n = 3
# [10] = system: Staphylococcus aureus ATCC29213; test: Antibacterial activity, broth dilution MIC; format: cell-based; details: S. aureus, n = 3
# [11] = Conductivity in low concentration region; format: physicochemical; details: in water
# Method in brief: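 Conductivity of aqueous test compound solutions was measured at each temperature in double-distilled deionized water (0.8 − 1.0 × 10−4 S m−1 at 298.15 K). The digital meter and electrode were calibrated with standard KCl, and the thermostat held ±0.02 K; relative standard uncertainty was ±3%.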
# [12] = Octanol–water partition coefficient, shake-flask method; format: physicochemical
# Method in brief: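 Shake-flask partitioning was run at 25 and 37 °C in water, SGF (pH 1.2), SIF (pH 6.8) or SBF (pH 7.4). Fluids were prepared per USP without enzyme and pre-saturated with n-octanol (24 h shaking, 24 h separation). Test compound in buffer-saturated octanol (5 mL) was shaken 24 h with 5 mL octanol-saturated buffer, then centrifuged 10 min. The octanol phase was read by UV at 200 nm, and log Ko/w = log Co/(C−Co).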
# [13] = pH = 7.0 (ultrapure water), 25 °C
# [14] = pH = 7.0 (ultrapure water), 37 °C
compound,measurement,setting,value
CCCCCCC(=O)O.O=C1CCC[C@@H]2[C@H]3CCCN4CCC[C@@H](CN12)[C@@H]34 [[Mat][C7]],T onset (onset decomposition temperature),[1],185.5 °C
same,IC50,[2],14 mM
same,IC50,[3],4.47 mM
same,MIC,[4],66.0 mM
same,cmc,[5]; 293.15 K,0.00511 mol/kg
same,cmc,[5]; 298.15 K,0.00524 mol/kg
same,cmc,[5]; 303.15 K,0.00536 mol/kg
same,cmc,[5]; 308.15 K,0.00549 mol/kg
same,cmc,[5]; 313.15 K,0.00558 mol/kg
same,ionization degree α,[5]; 293.15 K,0.8986
same,ionization degree α,[5]; 298.15 K,0.8976
same,ionization degree α,[5]; 303.15 K,0.8989
same,ionization degree α,[5]; 308.15 K,0.8927
same,ionization degree α,[5]; 313.15 K,0.8987
same,ΔG^0m,[5]; 293.15 K,-24.94 kJ/mol
same,ΔH^0m,[5]; 293.15 K,-4.00 kJ/mol
same,ΔS^0m,[5]; 293.15 K,71.43 J mol^−1 K^−1
same,−TΔS^0m,[5]; 293.15 K,-20.94 kJ/mol
same,ΔG^0m,[5]; 298.15 K,-25.33 kJ/mol
same,ΔH^0m,[5]; 298.15 K,-3.85 kJ/mol
same,ΔS^0m,[5]; 298.15 K,72.03 J mol^−1 K^−1
same,−TΔS^0m,[5]; 298.15 K,-21.48 kJ/mol
same,ΔG^0m,[5]; 303.15 K,-25.66 kJ/mol
same,ΔH^0m,[5]; 303.15 K,-3.68 kJ/mol
same,ΔS^0m,[5]; 303.15 K,72.51 J mol^−1 K^−1
same,−TΔS^0m,[5]; 303.15 K,-21.98 kJ/mol
same,ΔG^0m,[5]; 308.15 K,-26.16 kJ/mol
same,ΔH^0m,[5]; 308.15 K,-3.51 kJ/mol
same,ΔS^0m,[5]; 308.15 K,73.51 J mol^−1 K^−1
same,−TΔS^0m,[5]; 308.15 K,-22.65 kJ/mol
same,ΔG^0m,[5]; 313.15 K,-26.40 kJ/mol
same,ΔH^0m,[5]; 313.15 K,-3.29 kJ/mol
same,ΔS^0m,[5]; 313.15 K,73.80 J mol^−1 K^−1
same,−TΔS^0m,[5]; 313.15 K,-23.11 kJ/mol
same,cmc,[6],0.00554 mol/kg
same,N agg (aggregation number),[6],25
same,"Apparent molar volume at infinite dilution V^0 2,φ",[7]; 293.15 K,321.56 ± 0.09 cm^3 mol^−1
same,"Apparent molar volume at infinite dilution V^0 2,φ",[7]; 298.15 K,323.31 ± 0.11 cm^3 mol^−1
same,"Apparent molar volume at infinite dilution V^0 2,φ",[7]; 303.15 K,324.72 ± 0.10 cm^3 mol^−1
same,"Apparent molar volume at infinite dilution V^0 2,φ",[7]; 308.15 K,326.82 ± 0.20 cm^3 mol^−1
same,MIC,[8],33.0 mM
same,MIC,[9],66.0 mM
same,MIC,[10],132.1 mM
same,Association constant KA,[11]; 298.15 K,6.11 ± 0.61 dm^3 mol^−1
same,Limiting molar conductivity Λ0,[11]; 298.15 K,47.78 ± 0.03 S cm^2 mol^−1
same,Association constant KA,[11]; 303.15 K,3.91 ± 0.48 dm^3 mol^−1
same,Limiting molar conductivity Λ0,[11]; 303.15 K,52.96 ± 0.03 S cm^2 mol^−1
same,Association constant KA,[11]; 308.15 K,1.53 ± 0.37 dm^3 mol^−1
same,Limiting molar conductivity Λ0,[11]; 308.15 K,59.37 ± 0.03 S cm^2 mol^−1
same,Log K o/w,"[12]; pH = 1.2 (SGF), 25 °C",−0.36
same,Log K o/w,"[12]; pH = 1.2 (SGF), 37 °C",0.07
same,Log K o/w,"[12]; pH = 6.8 (SIF), 25 °C",0.01
same,Log K o/w,"[12]; pH = 6.8 (SIF), 37 °C",0.25
same,Log K o/w,[12]; [13],0.42
same,Log K o/w,[12]; [14],0.69
same,Log K o/w,"[12]; pH = 7.4 (SBF), 25 °C",0.83
same,Log K o/w,"[12]; pH = 7.4 (SBF), 37 °C",1.01
CCCCCCCCC(=O)O.O=C1CCC[C@@H]2[C@H]3CCCN4CCC[C@@H](CN12)[C@@H]34 [[Mat][C9]],T onset (onset decomposition temperature),[1],196.3 °C
same,IC50,[2],3.15 mM
same,IC50,[3],2.12 mM
same,MIC,[4],0.96 mM
same,cmc,[5]; 293.15 K,0.00449 mol/kg
same,cmc,[5]; 298.15 K,0.00459 mol/kg
same,cmc,[5]; 303.15 K,0.00467 mol/kg
same,cmc,[5]; 308.15 K,0.00475 mol/kg
same,cmc,[5]; 313.15 K,0.00483 mol/kg
same,ionization degree α,[5]; 293.15 K,0.8848
same,ionization degree α,[5]; 298.15 K,0.8890
same,ionization degree α,[5]; 303.15 K,0.8957
same,ionization degree α,[5]; 308.15 K,0.8931
same,ionization degree α,[5]; 313.15 K,0.8922
same,ΔG^0m,[5]; 293.15 K,-25.61 kJ/mol
same,ΔH^0m,[5]; 293.15 K,-3.37 kJ/mol
same,ΔS^0m,[5]; 293.15 K,75.88 J mol^−1 K^−1
same,−TΔS^0m,[5]; 293.15 K,-22.24 kJ/mol
same,ΔG^0m,[5]; 298.15 K,-25.89 kJ/mol
same,ΔH^0m,[5]; 298.15 K,-3.21 kJ/mol
same,ΔS^0m,[5]; 298.15 K,76.06 J mol^−1 K^−1
same,−TΔS^0m,[5]; 298.15 K,-22.68 kJ/mol
same,ΔG^0m,[5]; 303.15 K,-26.12 kJ/mol
same,ΔH^0m,[5]; 303.15 K,-3.04 kJ/mol
same,ΔS^0m,[5]; 303.15 K,76.13 J mol^−1 K^−1
same,−TΔS^0m,[5]; 303.15 K,-23.08 kJ/mol
same,ΔG^0m,[5]; 308.15 K,-26.56 kJ/mol
same,ΔH^0m,[5]; 308.15 K,-2.87 kJ/mol
same,ΔS^0m,[5]; 308.15 K,76.88 J mol^−1 K^−1
same,−TΔS^0m,[5]; 308.15 K,-23.69 kJ/mol
same,ΔG^0m,[5]; 313.15 K,-26.97 kJ/mol
same,ΔH^0m,[5]; 313.15 K,-2.69 kJ/mol
same,ΔS^0m,[5]; 313.15 K,77.53 J mol^−1 K^−1
same,−TΔS^0m,[5]; 313.15 K,-24.28 kJ/mol
same,cmc,[6],0.00461 mol/kg
same,N agg (aggregation number),[6],64
same,"Apparent molar volume at infinite dilution V^0 2,φ",[7]; 293.15 K,353.45 ± 0.11 cm^3 mol^−1
same,"Apparent molar volume at infinite dilution V^0 2,φ",[7]; 298.15 K,355.41 ± 0.17 cm^3 mol^−1
same,"Apparent molar volume at infinite dilution V^0 2,φ",[7]; 303.15 K,357.32 ± 0.16 cm^3 mol^−1
same,"Apparent molar volume at infinite dilution V^0 2,φ",[7]; 308.15 K,360.15 ± 0.14 cm^3 mol^−1
same,MIC,[8],30.7 mM
same,MIC,[9],3.84 mM
same,MIC,[10],7.7 mM
same,Association constant KA,[11]; 298.15 K,6.74 ± 0.44 dm^3 mol^−1
same,Limiting molar conductivity Λ0,[11]; 298.15 K,47.11 ± 0.02 S cm^2 mol^−1
same,Association constant KA,[11]; 303.15 K,4.14 ± 0.68 dm^3 mol^−1
same,Limiting molar conductivity Λ0,[11]; 303.15 K,52.90 ± 0.04 S cm^2 mol^−1
same,Association constant KA,[11]; 308.15 K,1.72 ± 1.03 dm^3 mol^−1
same,Limiting molar conductivity Λ0,[11]; 308.15 K,59.10 ± 0.07 S cm^2 mol^−1
same,Log K o/w,"[12]; pH = 1.2 (SGF), 25 °C",−0.33
same,Log K o/w,"[12]; pH = 1.2 (SGF), 37 °C",0.14
same,Log K o/w,"[12]; pH = 6.8 (SIF), 25 °C",0.02
same,Log K o/w,"[12]; pH = 6.8 (SIF), 37 °C",0.34
same,Log K o/w,[12]; [13],0.68
same,Log K o/w,[12]; [14],0.81
same,Log K o/w,"[12]; pH = 7.4 (SBF), 25 °C",0.96
same,Log K o/w,"[12]; pH = 7.4 (SBF), 37 °C",1.12
